According to ChEMBL document CHEMBL5338733, “Heterobifunctional Ligase Recruiters Enable pan-Degradation of Inhibitor of Apoptosis Proteins” (J Med Chem, 2023):
Activity calls are given as the source filed them. No cut-off for these calls is given here.

What was measured:
Type in all cases: cell-based
[1] = biological target: T1, Protein cereblon/Baculoviral IAP repeat-containing protein 2 (Homo sapiens) (UniProt Q13490+Q96SW2); test: PROTAC activity at CRBN/IAP in human MM1.S cells assessed as induction of cIAP1 degradation at 10 nM incubated for 16 hrs by western blot analysis
Procedure, shortened: (§1)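 MM.1S cells treated 16 h at the stated concentration. Lysed, run on SDS-PAGE and transferred to PVDF. Probed with primary antibodies overnight at 4 °C, then HRP secondaries, with ECL detection. Band densitometry normalized to loading control and to DMSO-treated cells. Averages of at least three independent experiments.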

[2] = biological target: T1, Protein cereblon/Baculoviral IAP repeat-containing protein 2 (Homo sapiens); test: PROTAC activity at CRBN/IAP in human MM1.S cells assessed as induction of cIAP1 degradation pretreated for 1 hr with ubiquitin-activating inhibitor, MLN7243 followed by incubation with drug for 3 hrs by western blot analysis
[3] = biological target: T2, Protein cereblon/Baculoviral IAP repeat-containing protein 3 (Homo sapiens) (UniProt Q13489+Q96SW2); test: PROTAC activity at CRBN/IAP in human MM1.S cells assessed as induction of cIAP2 degradation pretreated for 1 hr with ubiquitin-activating inhibitor, MLN7243 followed by incubation with drug for 3 hrs by western blot analysis
[4] = biological target: T1, Protein cereblon/Baculoviral IAP repeat-containing protein 2 (Homo sapiens); test: PROTAC activity at CRBN/IAP in human MM1.S cells assessed as induction of cIAP1 degradation incubated for 16 hrs by western blot analysis; settings: dose 0.0001-1 µM; procedure, shortened: as §1
[5] = biological target: T2, Protein cereblon/Baculoviral IAP repeat-containing protein 3 (Homo sapiens); test: PROTAC activity at CRBN/IAP in human MM1.S cells assessed as induction of cIAP2 degradation at 0.1 uM by western blot analysis; settings: time 3-96 hrs, TDE = time-dependent effect; procedure, shortened: as §1
[6] = biological target: T1, Protein cereblon/Baculoviral IAP repeat-containing protein 2 (Homo sapiens); test: PROTAC activity at CRBN/IAP in human MM1.S cells assessed as induction of cIAP1 degradation at 100 nM incubated for 3 hrs by diaPASEF-based analysis
Procedure, shortened: (§2)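 MM.1S cells exposed to DMSO or 0.1 μM compound for 3 h, then washed with PBS and snap-frozen. Lysed in 8 M urea/EPPS pH 8.5 buffer. 50 μg protein reduced, alkylated, precipitated, then digested with LysC and trypsin. Analysed by diaPASEF on timsTOF Pro2. Missing values imputed from a Gaussian distribution; log2 fold change versus DMSO with limma statistics.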

[7] = biological target: T1, Protein cereblon/Baculoviral IAP repeat-containing protein 2 (Homo sapiens); test: PROTAC activity at CRBN/IAP in human MM1.S cells assessed as induction of cIAP1 degradation at 0.1 uM incubated for 3 hrs by western blot analysis
Procedure, shortened: (§3)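 MM.1S cells treated with 0.1 μM compound for 3 h. Western blotting of lysates on PVDF with HRP/ECL detection.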

[8] = biological target: T3, Protein cereblon/E3 ubiquitin-protein ligase XIAP (Homo sapiens) (UniProt P98170+Q96SW2); test: PROTAC activity at CRBN/IAP in human MM1.S cells assessed as induction of XIAP degradation at 0.1 uM incubated for 3 hrs by western blot analysis; procedure, shortened: as §3
[9] = biological target: T2, Protein cereblon/Baculoviral IAP repeat-containing protein 3 (Homo sapiens); test: PROTAC activity at CRBN/IAP in human MM1.S cells assessed as induction of cIAP2 degradation pretreated for 1 hr with proteasome inhibitor, MG132 followed by incubation with drug for 3 hrs by western blot analysis
[10] = biological target: T3, Protein cereblon/E3 ubiquitin-protein ligase XIAP (Homo sapiens); test: PROTAC activity at CRBN/IAP in human MM1.S cells assessed as induction of XIAP degradation at 0.1 uM by western blot analysis; settings: time 3-96 hrs, TDE = time-dependent effect
[11] = biological target: T1, Protein cereblon/Baculoviral IAP repeat-containing protein 2 (Homo sapiens); test: PROTAC activity at CRBN/IAP in human MM1.S cells assessed as induction of cIAP1 degradation at 0.1 uM by western blot analysis; settings: time 3-96 hrs, TDE = time-dependent effect; procedure, shortened: as §1
[12] = biological target: T2, Protein cereblon/Baculoviral IAP repeat-containing protein 3 (Homo sapiens); test: PROTAC activity at CRBN/IAP in human MM1.S cells assessed as induction of cIAP2 degradation incubated for 16 hrs by western blot analysis; settings: dose 0.0001-1 µM; procedure, shortened: as §1
[13] = biological target: T3, Protein cereblon/E3 ubiquitin-protein ligase XIAP (Homo sapiens); test: PROTAC activity at CRBN/IAP in human MM1.S cells assessed as induction of XIAP degradation at 10 nM incubated for 16 hrs by western blot analysis
[14] = biological target: T3, Protein cereblon/E3 ubiquitin-protein ligase XIAP (Homo sapiens); test: PROTAC activity at CRBN/IAP in human MM1.S cells assessed as induction of XIAP degradation pretreated for 1 hr with proteasome inhibitor, MG132 followed by incubation with drug for 3 hrs by western blot analysis
[15] = biological target: T1, Protein cereblon/Baculoviral IAP repeat-containing protein 2 (Homo sapiens); test: PROTAC activity at CRBN/IAP in human MM1.S cells assessed as induction of cIAP1 degradation pretreated for 1 hr with proteasome inhibitor, MG132 followed by incubation with drug for 3 hrs by western blot analysis
[16] = biological target: T3, Protein cereblon/E3 ubiquitin-protein ligase XIAP (Homo sapiens); test: PROTAC activity at CRBN/IAP in human MM1.S cells assessed as induction of XIAP degradation pretreated for 1 hr with ubiquitin-activating inhibitor, MLN7243 followed by incubation with drug for 3 hrs by western blot analysis
[17] = biological target: T3, Protein cereblon/E3 ubiquitin-protein ligase XIAP (Homo sapiens); test: PROTAC activity at CRBN/IAP in human MM1.S cells assessed as induction of XIAP degradation incubated for 16 hrs by western blot analysis; settings: dose 0.0001-1 µM; procedure, shortened: as §1
[18] = biological target: T3, Protein cereblon/E3 ubiquitin-protein ligase XIAP (Homo sapiens); test: PROTAC activity at CRBN/IAP in human MM1.S cells assessed as induction of XIAP degradation at 0.1 uM incubated for 3 hrs by diaPASEF-based proteomics analysis; procedure, shortened: as §2
[19] = biological target: T2, Protein cereblon/Baculoviral IAP repeat-containing protein 3 (Homo sapiens); test: PROTAC activity at CRBN/IAP in human MM1.S cells assessed as induction of cIAP2 degradation at 0.1 uM incubated for 3 hrs by western blot analysis; procedure, shortened: as §3
[20] = biological target: Protein cereblon/Zinc finger protein Aiolos (Homo sapiens) (UniProt Q96SW2+Q9UKT9); test: PROTAC activity at CRBN/IKZF3 in human MM1.S cells assessed as induction of IKZF3 degradation at 1 uM incubated for 16 hrs by western blot analysis; procedure, shortened: as §1
Chain of Protein cereblon/Zinc finger protein Aiolos (Homo sapiens) (Q96SW2 whole entry, looked up): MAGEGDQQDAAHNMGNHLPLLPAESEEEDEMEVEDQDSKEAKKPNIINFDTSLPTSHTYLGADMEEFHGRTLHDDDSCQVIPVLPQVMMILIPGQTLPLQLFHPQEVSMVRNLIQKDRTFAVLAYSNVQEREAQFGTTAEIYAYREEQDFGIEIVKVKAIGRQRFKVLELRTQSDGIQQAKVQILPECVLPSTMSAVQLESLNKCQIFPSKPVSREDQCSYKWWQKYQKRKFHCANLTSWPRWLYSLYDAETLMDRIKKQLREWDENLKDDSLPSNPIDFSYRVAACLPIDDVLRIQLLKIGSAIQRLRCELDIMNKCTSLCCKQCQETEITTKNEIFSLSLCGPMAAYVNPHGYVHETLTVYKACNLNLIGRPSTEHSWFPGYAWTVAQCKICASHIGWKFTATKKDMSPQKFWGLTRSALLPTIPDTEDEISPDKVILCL
Chain of Protein cereblon/Zinc finger protein Aiolos (Homo sapiens) (Q9UKT9 whole entry, looked up): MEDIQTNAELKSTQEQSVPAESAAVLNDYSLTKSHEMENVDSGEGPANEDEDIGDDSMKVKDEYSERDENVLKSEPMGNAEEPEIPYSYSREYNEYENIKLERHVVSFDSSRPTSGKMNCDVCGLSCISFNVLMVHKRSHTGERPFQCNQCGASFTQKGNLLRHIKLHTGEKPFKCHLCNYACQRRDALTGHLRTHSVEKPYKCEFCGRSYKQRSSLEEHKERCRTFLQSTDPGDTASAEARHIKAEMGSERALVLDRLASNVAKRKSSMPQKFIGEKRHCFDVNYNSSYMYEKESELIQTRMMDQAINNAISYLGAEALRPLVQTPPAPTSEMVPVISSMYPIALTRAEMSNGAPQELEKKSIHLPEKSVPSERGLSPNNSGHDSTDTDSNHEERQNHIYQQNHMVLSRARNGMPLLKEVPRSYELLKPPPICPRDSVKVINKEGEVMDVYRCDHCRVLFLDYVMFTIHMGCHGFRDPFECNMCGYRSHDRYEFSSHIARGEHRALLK

T3 sequence (P98170 whole entry, looked up): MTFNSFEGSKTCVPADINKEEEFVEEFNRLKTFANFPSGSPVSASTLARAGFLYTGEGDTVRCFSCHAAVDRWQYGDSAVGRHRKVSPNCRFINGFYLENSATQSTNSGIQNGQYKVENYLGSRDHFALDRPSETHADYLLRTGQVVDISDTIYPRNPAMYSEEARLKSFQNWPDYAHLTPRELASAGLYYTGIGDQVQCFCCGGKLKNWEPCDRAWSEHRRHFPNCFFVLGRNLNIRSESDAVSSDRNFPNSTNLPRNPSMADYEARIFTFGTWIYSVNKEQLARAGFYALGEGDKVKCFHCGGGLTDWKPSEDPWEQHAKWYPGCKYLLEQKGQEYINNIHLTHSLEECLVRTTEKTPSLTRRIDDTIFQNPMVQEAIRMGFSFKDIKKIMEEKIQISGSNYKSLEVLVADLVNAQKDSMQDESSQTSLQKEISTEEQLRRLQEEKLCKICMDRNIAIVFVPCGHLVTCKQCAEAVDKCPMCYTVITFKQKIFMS
T3 sequence (Q96SW2 whole entry, looked up): as the sequence (Q96SW2 whole entry, looked up) above
T2 sequence (Q13489 whole entry, looked up): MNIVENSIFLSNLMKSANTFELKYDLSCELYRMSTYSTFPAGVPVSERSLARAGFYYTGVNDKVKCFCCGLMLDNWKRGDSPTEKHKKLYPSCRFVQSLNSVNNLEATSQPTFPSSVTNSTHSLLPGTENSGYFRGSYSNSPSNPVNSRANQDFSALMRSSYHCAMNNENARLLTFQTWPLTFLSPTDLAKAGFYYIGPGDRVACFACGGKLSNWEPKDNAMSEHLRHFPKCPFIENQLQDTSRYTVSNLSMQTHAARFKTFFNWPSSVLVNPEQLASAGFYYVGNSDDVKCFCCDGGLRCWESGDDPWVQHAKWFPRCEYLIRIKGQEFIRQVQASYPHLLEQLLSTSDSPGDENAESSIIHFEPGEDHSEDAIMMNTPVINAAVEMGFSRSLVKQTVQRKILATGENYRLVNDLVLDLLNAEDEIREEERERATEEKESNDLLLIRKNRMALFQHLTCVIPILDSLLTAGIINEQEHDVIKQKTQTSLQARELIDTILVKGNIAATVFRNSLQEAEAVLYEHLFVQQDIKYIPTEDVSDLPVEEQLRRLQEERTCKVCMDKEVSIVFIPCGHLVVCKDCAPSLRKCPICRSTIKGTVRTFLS
T2 sequence (Q96SW2 whole entry, looked up): as the sequence (Q96SW2 whole entry, looked up) above
T1 sequence (Q13490 whole entry, looked up): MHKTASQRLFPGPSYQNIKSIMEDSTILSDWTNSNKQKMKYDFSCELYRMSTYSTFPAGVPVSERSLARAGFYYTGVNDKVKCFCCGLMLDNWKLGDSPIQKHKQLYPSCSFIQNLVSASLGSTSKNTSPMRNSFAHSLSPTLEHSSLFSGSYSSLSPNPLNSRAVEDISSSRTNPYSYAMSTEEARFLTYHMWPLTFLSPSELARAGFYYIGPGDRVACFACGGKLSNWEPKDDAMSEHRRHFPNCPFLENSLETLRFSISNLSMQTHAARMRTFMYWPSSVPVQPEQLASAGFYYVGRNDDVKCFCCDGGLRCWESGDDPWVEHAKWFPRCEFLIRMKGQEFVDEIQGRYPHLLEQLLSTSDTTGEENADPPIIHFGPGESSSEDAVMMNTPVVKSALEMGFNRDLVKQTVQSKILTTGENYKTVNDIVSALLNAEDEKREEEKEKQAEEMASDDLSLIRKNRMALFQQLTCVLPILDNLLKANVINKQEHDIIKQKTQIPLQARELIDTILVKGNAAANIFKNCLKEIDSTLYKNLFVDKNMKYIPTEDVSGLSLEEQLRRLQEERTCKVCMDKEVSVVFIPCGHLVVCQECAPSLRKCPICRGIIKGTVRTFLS
T1 sequence (Q96SW2 whole entry, looked up): as the sequence (Q96SW2 whole entry, looked up) above

Activity [1]: 100%
Activity [2]: inactive
Activity [3]: inactive
Activity [4]: Dose-Dependent Effect
Activity [5]: Tde
Activity [6]: Active
Activity [7]: 100%
Activity [8]: 100%
Activity [9]: inactive
Activity [10]: Tde
Activity [11]: Tde
Activity [12]: Dose-Dependent Effect
Activity [13]: 100%
Activity [14]: inactive
Activity [15]: inactive
Activity [16]: inactive
Activity [17]: Dose-Dependent Effect
Activity [18]: Active
Activity [19]: 100%
Activity [20]: Active
Compound: CN[C@@H](C)C(=O)N[C@H](C(=O)N1C[C@@H](Oc2cccc(OCCOCCCCCCOCCCCCCNc3cccc4c3C(=O)N(C3CCC(=O)NC3=O)C4=O)c2)C[C@H]1C(=O)N[C@@H]1CCCc2ccccc21)C1CCCCC1 (stereo not given in full)
